pIC50: −log10 of the molar value. Active and inactive are the calls of the source. The calls are words filed in the database; no cut-off is given here.
What was measured:
[1] = biological target: T1, Serine protease hepsin (Homo sapiens, UniProt P05981); test: Inhibition of hepsin-mediated conversion of Pro-HGF into active form in human Hs578T cells assessed as decrease in MET phosphorylation at 100 nM preincubated for 30 mins followed by recombinant human pro-HGF addition measured after 30 mins by immunoblot method; format: cell-based
Method in brief: (§1)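 Hs578T or HCC1937 breast cells incubated with DMSO or inhibitor, then 50 ng/mL recombinant human Pro-HGF added; MET pathway activation (phospho-MET) assessed by immunoblotting.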

[2] = biological target: T1, Serine protease hepsin; test: Inhibition of hepsin-mediated conversion of Pro-HGF into active form in human HCC1937 cells assessed as decrease in MET phosphorylation at 100 nM preincubated for 30 mins followed by recombinant human pro-HGF addition measured after 30 mins by immunoblot method; format: cell-based; method in brief: as §1
[3] = species on record: Homo sapiens; test: Selectivity ratio of IC50 for recombinant C-terminal His10-tagged human uPA (M1 to L431 residues) to IC50 for recombinant C-terminal His10-tagged human Hepsin (R45 to […] residues) D161E/ R162K double mutant by automated fluorescence assay
[4] = biological target: T2, Urokinase-type plasminogen activator (Homo sapiens, UniProt P00749); test: Inhibition of recombinant C-terminal His10-tagged human uPA (M1 to L431 residues) expressed in mouse NS0 cells using Z-GGR-AMC as substrate after 15 mins by automated fluorescence assay
Method in brief: (§2)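 On-line assay integrated with the flow-synthesis platform: a 20 µL aliquot of each product solution captured automatically, HPLC-purified, then diluted and assayed.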

[5] = Chromatographic hydrophobicity index, log D of the compound at pH 7 by HPLC/UV analysis; format: physicochemical; settings: buffer
[6] = biological target: T3, Serine protease hepsin (Homo sapiens, UniProt P05981, D161E/R162K); test: Inhibition of recombinant C-terminal His10-tagged human Hepsin (R45 to […] residues) D161E/ R162K double mutant expressed in mouse NS0 cells using Boc-QRR-AMC as substrate after 15 mins by automated fluorescence assay; method in brief: as §2
[7] = biological target: T1, Serine protease hepsin; test: Inhibition of doxycycline induced Hepsin in human MCF10A cells assessed as prevention in loss of HAI-1 level at 10 uM preincubated for 30 mins followed by doxycycline addition measured after 6 hrs by Immunoblot assay; format: cell-based
Method in brief: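 MCF10A-Indu20-hepsin cells (Dox-inducible hepsin) pretreated 30 min with compound or DMSO, then hepsin induced with 100 ng/mL doxycycline for 6 h; HAI-1 protein scored by immunoblot.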

[8] = species on record: Homo sapiens; test: Selectivity ratio of IC50 for recombinant C-terminal His10-tagged human uPA (M1 to L431 residues) to IC50 for recombinant C-terminal His10-tagged human Hepsin (R45 to […] residues) D161E/ R162K double mutant by manual fluorescence assay
[9] = biological target: T1, Serine protease hepsin; test: Inhibition of hepsin-mediated conversion of Pro-HGF into active form in human Hs578T cells assessed as decrease in MET phosphorylation at 1 to 10 uM preincubated for 30 mins followed by recombinant human pro-HGF addition measured after 30 mins by immunoblot method; format: cell-based; method in brief: as §1
[10] = biological target: T3, Serine protease hepsin; test: Inhibition of recombinant C-terminal His10-tagged human Hepsin (R45 to […] residues) D161E/ R162K double mutant expressed in mouse NS0 cells using Boc-QRR-AMC as substrate after 15 mins by manual fluorescence assay
[11] = biological target: T2, Urokinase-type plasminogen activator; test: Inhibition of recombinant C-terminal His10-tagged human uPA (M1 to L431 residues) expressed in mouse NS0 cells using Z-GGR-AMC as substrate after 15 mins by manual fluorescence assay
[12] = biological target: T1, Serine protease hepsin; test: Inhibition of doxycycline induced Hepsin in human MCF10A cells using Boc-QRR-AMC as substrate preincubated for 24 hrs followed by doxycycline induction for 24 hrs and subsequent addition of substrate by fluorescence assay; format: cell-based
[13] = biological target: T1, Serine protease hepsin; test: Inhibition of doxycycline induced hepsin-mediated loss of desmosomal junctions in human MCF10A cells at 1 to 10 uM preincubated for 30 mins followed by doxycycline addition measured after 6 hrs by desmoglein 2 staining-based confocal immunofluorescence microscopic analysis; format: cell-based
Method in brief: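 MCF10A-Indu20-hepsin cells on coverslips pretreated 30 min with 1 or 10 µM compound or DMSO, then 100 ng/mL Dox for 6 h. Desmoglein 2 immunofluorescence: continuous pericellular staining scored positive, discontinuous or absent scored negative. Cells counted in 10 fields per treatment across three biological replicates; reported as percentages.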

[14] = biological target: T1, Serine protease hepsin; test: Inhibition of recombinant Hepsin (unknown origin)
[15] = biological target: T2, Urokinase-type plasminogen activator; test: Inhibition of uPA (unknown origin)
Method in brief: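 uPA inhibition was run as an on-line biochemical assay integrated into the automated flow-synthesis platform. A 20 µL aliquot of each product solution was automatically captured, HPLC-purified, diluted and assayed. Some samples were instead screened manually, either from platform-synthesized material or from off-line synthesis. The read-out is IC50.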

T1 sequence (P05981 1-162 limits assumed): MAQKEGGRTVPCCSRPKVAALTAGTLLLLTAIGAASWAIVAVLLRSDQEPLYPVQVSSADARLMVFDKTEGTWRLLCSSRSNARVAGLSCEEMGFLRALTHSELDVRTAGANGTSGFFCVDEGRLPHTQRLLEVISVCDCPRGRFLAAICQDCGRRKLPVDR
T1 sequence (P05981 163-417 limits assumed): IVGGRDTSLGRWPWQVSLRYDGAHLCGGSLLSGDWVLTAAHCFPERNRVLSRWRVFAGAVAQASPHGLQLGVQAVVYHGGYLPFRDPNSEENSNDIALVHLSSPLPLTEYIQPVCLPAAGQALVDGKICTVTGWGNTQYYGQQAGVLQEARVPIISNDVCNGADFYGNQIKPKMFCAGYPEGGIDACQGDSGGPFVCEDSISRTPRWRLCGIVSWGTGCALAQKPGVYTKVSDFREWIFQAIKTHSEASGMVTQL

Compound | Ratio IC50 [3] | pIC50 [4] | chromatographic logD [5] | pIC50 [6] | other results
C[C@@H](Oc1cc(-c2cnn(C3CCNCC3)c2)cnc1N)c1c(Cl)ccc(F)c1Cl |  |  |  |  | inhibition [1]: Active; inhibition [2]: Active
Cc1ccc(NC(=O)N[C@@H](C(=O)Nc2ccc(C(=N)N)cc2)C2CCCCC2)cc1 | 22 | 4.37 | 1.5 | 5.70 | 
Cc1ccc(S(=O)(=O)NCC(Cc2ccccc2)C(=O)Nc2ccc(C(=N)N)cc2)cc1 (configuration not stated) | 0.3 | 6.00 | 1.6 | 5.52 | 
Cc1ccc(S(=O)(=O)NC(C(=O)Nc2ccc(C(=N)N)cc2)C2CCOCC2)cc1 (configuration not stated) | > 13 | < 4.72 | 0.4 | 5.85 | 
N=C(N)c1ccc(NC(=O)[C@H](NS(=O)(=O)c2ccc(C(F)(F)F)cc2)C2CCCCC2)cc1 | 7 | 5.33 | 1.7 | 6.17 | inhibition [7]: inactive; Ratio IC50 [8]: > 2300; inhibition [9]: Active; pIC50 [10]: 6.07; pIC50 [11]: < 2.71; pIC50 [12]: 5.50
N=C(N)c1ccc(NC(=O)[C@H](NS(=O)(=O)c2ccccc2)C2CCCCC2)cc1 | 20 | 4.66 | 1.2 | 5.96 | 
Cc1ccc(S(=O)(=O)N2CCCC2C(=O)Nc2ccc(C(=N)N)cc2)cc1 (configuration not stated) | 3 to 9 | 4.55 to 5.28 | 0.5 | 5.52 to 5.82 | 
N=C(N)c1ccc2cc(OC(=O)c3ccc(N=C(N)N)cc3)ccc2c1 [NAFAMOSTAT] |  |  |  | 8.30 | 
Cc1ccc(S(=O)(=O)N[C@H](C(=O)Nc2ccc(C(=N)N)cc2)C2CCCCC2)cc1 |  |  | 1.3 |  | pIC50 [10]: 6.66
Cc1ccc(S(=O)(=O)NC(C(=O)Nc2ccc(C(=N)N)cc2)C2CCCC2)cc1 (configuration not stated) | 74 | 4.19 | 0.4 | 6.07 | 
CCCCC(NS(=O)(=O)c1ccc(C)cc1)C(=O)Nc1cccc(C(=N)N)c1 (configuration not stated) | 0.26 | 4.72 | 1.1 | 4.14 | 
Cc1ccc(S(=O)(=O)NC(C(=O)Nc2ccc(C(=N)N)cc2)c2ccccc2)cc1 (configuration not stated) |  |  | 0.9 |  | pIC50 [10]: 6.60; pIC50 [11]: 4.22
N=C(N)NCCC[C@@H](NC(=O)c1ccc2ccccc2c1O)C(=O)N1CCC[C@@H]1C(N)=O |  |  |  | < 5.00 | 
Cc1ccc(C(=O)N[C@@H](C(=O)Nc2ccc(C(=N)N)cc2)C2CCCCC2)cc1 | 5 | 4.61 | 1.7 | 5.30 | 
CCCCC(NS(=O)(=O)c1ccc(C)cc1)C(=O)Nc1ccc(Br)cc1 (configuration not stated) | 1 | 4.24 |  | 4.24 | 
CCOC(=O)c1ccc(OC(=O)CCCCCNC(=N)N)cc1 [GABEXATE] |  |  |  | 6.42 | 
CCOC(=O)N1CCN(C(=O)[C@@H](Cc2cccc(C(=N)N)c2)NS(=O)(=O)c2c(C(C)C)cc(C(C)C)cc2C(C)C)CC1 |  | 6.55 |  | 5.47 | inhibition [13]: inactive; inhibition [7]: inactive; inhibition [9]: Active; pIC50 [14]: 5.52; pIC50 [12]: 5.19

Compound | Ratio IC50 [3] | pIC50 [4] | chromatographic logD [5] | pIC50 [6] | other results
Cc1ccc(S(=O)(=O)NC(CC(=O)Nc2ccc(C(=N)N)cc2)C2CCCCC2)cc1 (configuration not stated) | 6 | 4.17 | 1.4 | 4.96 | 
N=C(N)c1cccc(C[C@H](NS(=O)(=O)c2ccc3ccccc3c2)C(=O)N2CCCC(C(=O)NCc3cccs3)C2)c1 (some centres not stated) |  | 5.61 |  | 6.17 | Ratio IC50 [8]: 18; pIC50 [10]: 6.48; pIC50 [11]: 5.22
COC(=O)N1CCN(C(=O)[C@H](Cc2cccc(C(=N)N)c2)NS(=O)(=O)c2ccc3ccccc3c2)CC1 |  |  |  | 5.21 | 
CCCCC(NS(=O)(=O)c1ccc(C)cc1)C(=O)Nc1ccc(C(=N)N)cc1 (configuration not stated) | 3 to 10 | 5.30 to 5.52 | 1.2 | 6.05 to 6.30 | 
N=C(N)c1ccc(NC(=O)[C@H](NS(=O)(=O)c2ccc(Cl)cc2)C2CCCCC2)cc1 | 180 | 4.74 | 1.5 | 7.00 | 
Cc1ccc(S(=O)(=O)NC(C(=O)Nc2ccc(C(=N)N)cc2)C(C)C)cc1 (configuration not stated) | 4 | 5.14 | 0.8 | 5.74 | 
CC1CNc2c(cccc2S(=O)(=O)N[C@@H](CCCN=C(N)N)C(=O)N2CC[C@H](C)CC2C(=O)O)C1 (some centres not stated) |  |  |  | < 5.00 | 
Cc1ccc(S(=O)(=O)NC(CC(C)C)C(=O)Nc2ccc(C(=N)N)cc2)cc1 (configuration not stated) | 12 to 33 | 4.70 to 4.96 | 1.2 | 6.05 to 6.22 | 
CCCCC(NS(=O)(=O)c1ccc(C)cc1)C(=O)Nc1ccc(C(=N)N)cc1F (configuration not stated) | 9 | 5.10 | 1.4 | 6.05 | 
N=C(N)c1ccc(/C=C2\CCCC/C(=C\c3ccc(C(=N)N)cc3)C2=O)cc1 |  | 6.32 |  | 6.57 | 
Cc1ccc(S(=O)(=O)NC(CC2CCCC2)C(=O)Nc2ccc(C(=N)N)cc2)cc1 (configuration not stated) | 23 | 4.80 | 1.5 | 6.15 | 
CN(C)C(=O)N1CCN(C(=O)[C@@H](Cc2cccc(C(=N)N)c2)NS(=O)(=O)c2ccc3ccccc3c2)CC1 |  |  |  | 5.18 | pIC50 [15]: < 5.00
Cc1ccc(S(=O)(=O)N(C)C(CC(C)C)C(=O)Nc2ccc(C(=N)N)cc2)cc1 (configuration not stated) | < 1 | 4.62 | 1.8 | < 4.72 | 
COc1ccc(S(=O)(=O)N[C@@H](C(=O)Nc2ccc(C(=N)N)cc2)C2CCCCC2)cc1 | 40 | 4.92 | 1.3 | 6.52 | 
Cc1ccc(S(=O)(=O)NC(CCc2ccccc2)C(=O)Nc2ccc(C(=N)N)cc2)cc1 (configuration not stated) |  | < 5.00 |  | 5.95 | Ratio IC50 [8]: 30; pIC50 [10]: 6.06; pIC50 [11]: 4.59
N=C(N)c1ccc(C[C@@H](NC(=O)CNS(=O)(=O)c2ccc3ccccc3c2)C(=O)N2CCCCC2)cc1 |  |  |  | 5.35 | 
COC(=O)C(Cc1cccc(C(=N)N)c1)NC(=O)CNS(=O)(=O)c1ccc(C)cc1 (configuration not stated) |  | < 5.00 |  | 5.50 | 
